The results in this text go back to ChEMBL document CHEMBL3808288, “Identification and in Vivo Evaluation of Liver X Receptor β-Selective Agonists for the Potential Treatment of Alzheimer's Disease” (J Med Chem, 2016).

The target of data set [1] is T1, Oxysterols receptor LXR-alpha (Homo sapiens, UniProt Q13133).
T1 sequence (Q13133 whole entry): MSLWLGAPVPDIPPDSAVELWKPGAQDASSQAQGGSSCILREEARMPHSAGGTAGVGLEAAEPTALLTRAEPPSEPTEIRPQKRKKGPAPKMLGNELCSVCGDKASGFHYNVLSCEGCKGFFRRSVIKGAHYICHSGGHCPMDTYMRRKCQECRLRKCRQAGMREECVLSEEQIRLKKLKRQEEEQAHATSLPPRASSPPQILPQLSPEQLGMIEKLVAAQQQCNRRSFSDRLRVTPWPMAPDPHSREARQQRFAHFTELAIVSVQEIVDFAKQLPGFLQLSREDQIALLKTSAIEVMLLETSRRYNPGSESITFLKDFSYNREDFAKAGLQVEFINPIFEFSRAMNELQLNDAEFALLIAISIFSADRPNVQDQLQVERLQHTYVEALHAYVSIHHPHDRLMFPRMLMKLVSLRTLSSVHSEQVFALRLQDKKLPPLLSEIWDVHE
Nature of the data set: Agonist activity at GST-tagged LXRalpha-LBD (unknown origin) by LanthaScreen TR-FRET liver X receptor coactivator assay. Summed up:
(§1)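 Cofactor recruitment assay using the ligand binding domains of LXRβ or LXRα. The read-out was EC50 and Emax, with Emax relative to a full agonist control.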
Background: In TR-FRET formats the signal depends on donor and acceptor labels being close together.

Data set [2] deals with T2, Oxysterols receptor LXR-beta (Homo sapiens, UniProt P55055).
T2 sequence (P55055 whole entry): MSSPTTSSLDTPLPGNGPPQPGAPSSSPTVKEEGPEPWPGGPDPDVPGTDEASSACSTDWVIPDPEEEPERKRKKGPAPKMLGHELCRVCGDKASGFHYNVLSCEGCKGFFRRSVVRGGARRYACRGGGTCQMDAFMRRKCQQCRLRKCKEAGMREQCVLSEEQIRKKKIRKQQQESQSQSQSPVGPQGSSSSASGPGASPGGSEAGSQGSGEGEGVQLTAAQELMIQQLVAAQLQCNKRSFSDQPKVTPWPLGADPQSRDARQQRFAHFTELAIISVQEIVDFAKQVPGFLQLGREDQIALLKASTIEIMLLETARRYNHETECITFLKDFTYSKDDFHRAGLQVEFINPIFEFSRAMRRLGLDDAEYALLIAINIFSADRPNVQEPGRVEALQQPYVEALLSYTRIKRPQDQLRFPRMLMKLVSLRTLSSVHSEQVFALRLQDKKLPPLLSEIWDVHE
As to the kind of experiment: Agonist activity at GST-tagged LXRbeta-LBD (unknown origin) by LanthaScreen TR-FRET liver X receptor coactivator assay. In short, it runs like this: as §1

For data set [3], the target named is T3, Oxysterols receptor LXR-beta (Homo sapiens) (UniProt P55055).
T3 sequence (whole entry): T2 sequence (P55055 whole entry)
As to the kind of experiment: (§2) Agonist activity at LXRbeta (unknown origin) expressed in human H4 cells co-expressing ABCA1 promoter measured after 48 hrs by cell-based transactivation assay.

Data set [4] has as its target T2, Oxysterols receptor LXR-beta. The data set is described as §2.
The target of data set [5] is T4, Oxysterols receptor LXR-alpha (Homo sapiens) (UniProt Q13133).
T4 sequence (whole entry): T1 sequence (Q13133 whole entry)
Nature of the data set: (§3) Agonist activity at LXRalpha (unknown origin) expressed in human HepG2 cells co-expressing ABCA1 promoter measured after 48 hrs by cell-based transactivation assay.

The target in data set [6] is T1, Oxysterols receptor LXR-alpha. Described as §3.
Data set [7] has as its target T3, Oxysterols receptor LXR-beta (Homo sapiens). Nature of the data set: Agonist activity at GST-tagged LXRbeta-LBD (unknown origin) by LanthaScreen TR-FRET liver X receptor coactivator assay relative to T1317. In short, it runs like this:
as §1

Data set [8] has as its target T4, Oxysterols receptor LXR-alpha (Homo sapiens). As to the kind of experiment: Agonist activity at GST-tagged LXRalpha-LBD (unknown origin) by LanthaScreen TR-FRET liver X receptor coactivator assay T1317. Summed up:
as §1

The test system of data set [9] is Rhesus monkey. As to the kind of experiment: Increase in apoE level in CSF of rhesus monkey at 5 mg/kg, po administered for 2 weeks. Type of data set: functional, organism-based. The conditions noted are these: Macaca mulatta. In short, it runs like this: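 Rhesus monkeys were dosed orally once daily for 2 weeks after randomisation on baseline lipids, liver enzymes and liver fat. CSF was taken by lumbar puncture at baseline and at trough after the last dose, and apoE was measured against baseline.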

In data set [10] the test system is Rhesus monkey. Nature of the data set: Increase in apoE level in plasma of rhesus monkey at 5 mg/kg, po administered for 2 weeks. Type of data set: functional, organism-based. Particulars: Macaca mulatta.
For data set [11], the system named is Rhesus monkey. Nature of the data set: Increase in hepatic fat content in rhesus monkey at 5 mg/kg, po qd for 2 weeks by magnetic resonance spectroscopic imaging method relative to vehicle control. In kind it is ADME, organism-based, Macaca mulatta. The conditions noted are these: in vivo, 336 h.
For another data set, the system named is Cynomolgus monkey. As to the kind of experiment: Increase in triglycerides level in cynomolgus monkey liver at >= 3 mg/kg, po qd administered for 2 weeks. The conditions noted are these: in vivo, 336 h. In kind it is ADME, organism-based, Macaca fascicularis.
Data set [12] concerns Mus musculus. As to the kind of experiment: Toxicity in Tg2576 transgenic mouse assessed as increase in plasma triglyceride level at 10 mg/kg, sc dosed for 3 weeks. Type of data set: organism-based. Particulars: in vivo, 504 h. Summed up:
(§4)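 12-month-old Tg2576 mice were dosed subcutaneously for three weeks. Brain was assayed for ABCA1 protein, soluble apoE and DEA-soluble Aβ, and plasma and liver were assayed for triglycerides. Groups were compared with vehicle by ANOVA.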

Data set [13] deals with Mus musculus. As to the kind of experiment: Toxicity in Tg2576 mouse assessed as increase in liver triglyceride level at 10 mg/kg, sc dosed for 3 weeks. Type of data set: organism-based. The conditions noted are these: in vivo, 504 h. Summed up:
as §4

The test system of data set [14] is Rhesus monkey. Nature of the data set: Increase in amyloid beta40 in CSF of rhesus monkey at 10 mg/kg, po administered for 2 weeks. Type of data set: functional, Macaca mulatta.
For data set [15], the system named is Rhesus monkey. Nature of the data set: Increase in amyloid beta40 in CSF of rhesus monkey at 5 mg/kg, po administered for 2 weeks. Type of data set: functional, organism-based. The conditions noted are these: Macaca mulatta.
The subject of data set [16] is Rhesus monkey. Nature of the data set: Increase in amyloid beta42 in CSF of rhesus monkey at 5 mg/kg, po administered for 2 weeks. In kind it is functional, organism-based. Particulars: Macaca mulatta.
The test system of data set [17] is Rhesus monkey. As to the kind of experiment: Increase in amyloid beta42 in CSF of rhesus monkey at 10 mg/kg, po administered for 2 weeks. Type of data set: functional, Macaca mulatta.
Data set [18] in a line: Solubility of the compound at pH 2. Type of data set: physicochemical. The conditions noted are these: buffer.
The subject of data set [19] is P-gp. As to the kind of experiment: Efflux ratio in MDCK cells expressing rat P-gp assessed as ratio of permeability across basolateral to apical side over apical to basolateral side. In kind it is ADME, cell-based, Canis lupus familiaris. The conditions noted are these: dog, MDCK-MDR1.
Data set [20] has as its system P-gp. As to the kind of experiment: Efflux ratio in MDCK cells expressing human P-gp assessed as ratio of permeability across basolateral to apical side over apical to basolateral side. In kind it is ADME, cell-based, Canis lupus familiaris. Particulars: dog, MDCK-MDR1.

Values after ≈ are worked out from the molar mass of the structure shown. Active and inactive are the calls of the source. The rule behind the calls is not given here.

Usually EC50 stands for the concentration at which the effect is half-maximal. As a reminder, the Emax is the size of the effect at its maximum, as opposed to the concentration needed. For the compound `CN(C)C(=O)c1ccc(-c2cnc(N3CCN(C(=O)OC(C)(C)C)CC3)c(C#N)c2)cc1Cl`, the concentration for a half-maximal effect (EC50) in data set [1] was 1480 nM; in [2] it was 940 nM; in data set [4], 770 nM; in data set [6], 280 nM. The maximal effect (Emax) came to 103% in data set [3], 40% in [5], 106% in [7] and 50% in [8].

Consider `CC(C)(O)CNC(=O)Nc1ccc(C(=O)N2CCN(Cc3ccc(C(O)(C(F)(F)F)C(F)(F)F)cc3)CC2)cc1F`, for which, in the data set with Rhesus monkey [9], the result was inactive. For the same compound, in the data set with Rhesus monkey [10], the outcome was Active. The “fold change (FC)” value in the data set with Rhesus monkey [11] stood at 4. Further, the Activity result in the data set on Cynomolgus monkey is “Toxic”.

For `O=S(=O)(c1ccccc1)N(CC(F)(F)F)c1ccc(C(O)(C(F)(F)F)C(F)(F)F)cc1` [T091317], the Activity result is “Toxic” in the data set on Mus musculus [12], “Toxic” in the data set on Mus musculus [13], 25% with Rhesus monkey [14] and 25% in the data set on Rhesus monkey [17]. The result in the data set with Rhesus monkey [15] and with Rhesus monkey [16] was inactive.

The term solubility denotes the concentration that dissolves in the medium under given conditions. A word on the efflux ratio: it is a quotient of directional permeabilities that is used to spot active efflux. For the compound `CN(C)C(=O)c1ccc(N2CCC(C3CCN(C(=O)[C@](O)(c4ccccc4)C(F)(F)F)CC3)CC2)cc1Cl`, the Emax in data set [3] turned out to be 91%; in data set [5], 24%. In addition, the values for the half-maximal effective concentration (EC50) in [4] and in data set [6] were 550 nM and 500 nM, respectively. In data set [18], this compound returned a solubility of 197 µM (≈ 109 µg/mL). Besides, the efflux ratio amounted to 4.3 with P-gp [19] and 1.8 in the data set on P-gp [20].

As for `CN(C)C(=O)c1ccc(-c2cnc(N3CCN(C(=O)[C@](O)(c4ccccc4)C(F)(F)F)CC3)c(C#N)c2)cc1Cl`, the EC50 in [1] came to 41 nM; in data set [2], 8 nM; in [4], 7 nM; in data set [6], 45 nM. Further, the Emax was 64% in data set [3], 66% in data set [5], 67% in data set [7] and 62% in data set [8]. The amount in solution in [18] (solubility) came to 3 µM (≈ 1.72 µg/mL).

With `CC(C)[C@](O)(C(=O)N1CCC(C2CCN(c3ccc(C(=O)N(C)C)c(Cl)c3)CC2)CC1)C(F)(F)F`, the maximal effect (Emax) in data set [3] is 117%; in [5], 31%. The results for the concentration giving a half-maximal response (EC50) in data set [4] and in [6] were 840 nM and 2000 nM, respectively.
